BindingDB's records for doi:10.1021/acs.jnatprod.6b00141 (University of Eastern Piedmont, 2016)
pIC50: −log10 of the molar value.

molecular target: Signal transducer and activator of transcription 3 (Homo sapiens, UniProt P40763); experiment: Inhibition of IFNgamma-induced STAT3 activation in human HeLa cells expressing STAT3 (unknown origin) preincubated for 15 mins followed by IFN-gamma addition measured after 6 hrs by luciferase reporter gene assay
Procedure, shortened: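 HeLa-STAT3-Luc reporter cells in DMEM with 10% heat-inactivated FBS. Compounds added 15 min before IFNγ (20 IU). Stimulated 6 h. Cells washed in PBS and lysed 15 min at room temperature in Tris-phosphate pH 7.8 lysis buffer. Luciferase read in centrifuged lysate supernatant. IC50 calculated.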

Signal transducer and activator of transcription 3, sequence (P40763 whole entry): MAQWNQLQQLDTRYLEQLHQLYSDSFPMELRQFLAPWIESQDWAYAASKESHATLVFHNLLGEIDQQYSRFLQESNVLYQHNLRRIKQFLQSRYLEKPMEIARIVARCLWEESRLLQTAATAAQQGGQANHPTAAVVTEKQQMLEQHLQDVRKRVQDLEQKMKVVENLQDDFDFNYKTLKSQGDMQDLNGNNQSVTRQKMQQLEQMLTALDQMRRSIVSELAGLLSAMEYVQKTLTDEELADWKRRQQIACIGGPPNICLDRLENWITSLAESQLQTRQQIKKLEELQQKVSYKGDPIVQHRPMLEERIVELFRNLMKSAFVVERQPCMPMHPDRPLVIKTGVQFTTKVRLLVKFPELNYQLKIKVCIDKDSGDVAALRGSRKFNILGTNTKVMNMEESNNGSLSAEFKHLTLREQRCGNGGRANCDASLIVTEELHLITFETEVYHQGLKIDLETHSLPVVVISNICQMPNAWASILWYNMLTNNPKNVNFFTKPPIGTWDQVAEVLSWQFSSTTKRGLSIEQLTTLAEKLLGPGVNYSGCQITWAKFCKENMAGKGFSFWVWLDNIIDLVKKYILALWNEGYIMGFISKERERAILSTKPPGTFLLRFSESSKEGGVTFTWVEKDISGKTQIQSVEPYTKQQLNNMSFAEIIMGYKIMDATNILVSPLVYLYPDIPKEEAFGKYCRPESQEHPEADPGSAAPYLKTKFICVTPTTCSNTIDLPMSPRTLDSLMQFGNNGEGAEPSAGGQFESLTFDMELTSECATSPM

Compound | pIC50
CC(=O)O[C@H]1CC/C(C)=C/CC/C(C)=C/C[C@]2(C(C)C)CC[C@@]1(C)O2 | < 4.30
C/C1=C\CC/C(C)=C/C[C@](O)(C(C)C)CC/C(C)=C/CC1 | < 4.30
CC1=C2CC/C(C)=C/CC[C@]3(C)O[C@@H]3CC/C(C)=C/[C@@H]2OC1=O | < 4.30
C/C1=C\C[C@]2(C(C)C)CC[C@@](C)(O2)[C@H](O)CC/C(C)=C/CC1 | < 4.30
C/C1=C\CC[C@]2(C)O[C@@H]2C[C@]2(C(C)C)CC[C@@](C)(O2)[C@@H](O)CC1 | < 4.30
CC(=O)O[C@H]1CC/C(C)=C/CC[C@]2(C)O[C@@H]2C[C@]2(C(C)C)CC[C@@]1(C)O2 | < 4.30
CC(=O)O[C@H]1CC[C@@]2(C)O[C@H]2CC/C(C)=C/C[C@]2(C(C)C)CC[C@@]1(C)O2 | < 4.30
C/C1=C\C[C@]2(C(C)C)CC[C@@](C)(O2)[C@@H](OC(=O)Cc2ccccc2)CC/C(C)=C/CC1 | < 4.30
C/C1=C\C[C@]2(C(C)C)CC[C@@](C)(O2)[C@@H](O)CC/C(C)=C/CC1 [Incensole] | 4.80

molecular target: Transcription factor p65 (Human, UniProt Q04206); experiment: Inhibition of NFkappaB p65 activation (unknown origin) expressed in human HeLa cells assessed as inhibition of TNFalpha-induced NFkappaB p65 nuclear accumulation pretreated with cells followed by TNFalpha addition by DAPI staining based microscopic analysis
Sequence (Q04206 whole entry): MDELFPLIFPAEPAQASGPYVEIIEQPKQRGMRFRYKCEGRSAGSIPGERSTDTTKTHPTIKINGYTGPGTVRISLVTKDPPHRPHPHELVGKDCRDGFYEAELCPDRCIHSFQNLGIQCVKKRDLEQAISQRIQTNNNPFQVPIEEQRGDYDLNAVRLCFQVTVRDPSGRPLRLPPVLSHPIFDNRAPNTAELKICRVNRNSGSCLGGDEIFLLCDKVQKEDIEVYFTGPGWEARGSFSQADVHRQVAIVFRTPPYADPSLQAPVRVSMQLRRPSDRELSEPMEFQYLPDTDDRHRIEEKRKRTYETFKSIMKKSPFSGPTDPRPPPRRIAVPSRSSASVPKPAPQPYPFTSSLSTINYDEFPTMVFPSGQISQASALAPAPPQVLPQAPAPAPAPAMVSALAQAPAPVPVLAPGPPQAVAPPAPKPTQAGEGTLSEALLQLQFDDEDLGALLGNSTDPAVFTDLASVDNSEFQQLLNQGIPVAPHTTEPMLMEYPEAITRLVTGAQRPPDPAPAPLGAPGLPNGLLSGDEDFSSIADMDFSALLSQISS

Compound | pIC50
CC(=O)O[C@H]1CC/C(C)=C/CC/C(C)=C/C[C@]2(C(C)C)CC[C@@]1(C)O2 | < 4.00
